Rows were chosen to be rich in hits. Some 2.2% of all compounds tested hit in one or more screens of this group.
FLuc act counter – affects firefly luciferase, flagging false hits in luciferase stimulation screens. P08659. ATPlite luciferase biochemical, luminescence, 10 min; 0 = ATP-free wells, 1 = DMSO control. activation factor at 10 µM. 200,000 tested, under 10 active. AID 1027;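 active = luciferase activation factor, scaled between plate controls, of at least 2 with compound at 10 µM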
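System: luciferase plus luciferin reagent, cell-free; medium: PBS as buffer for the ATP substrate; dosing: test compounds dosed from 2 mM stocks in 100% DMSO; timing: 10 min post-reagent at room temperature; measured by: luminescence measurement of luciferase light output; evaluation: luciferase activation, seen as luminescence increase over controls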
PKD1 kinase inh – PKD1 (human) kinase inhibition | Q15139 | PKD1 kinase fluorescence polarization assay | inhibition, % (test concentration not listed) | actives 0.056% (n = 200,000) | AID 797; in the data active = inhibition above about 50%
C8 TRAIL sens – sensitizes caspase-8 expressing cells to TRAIL; NB7+C8 cells + TRAIL, ATPlite viability luminescence; inhibition (viability loss, TRAIL sensitization), % at 10 µM; actives 1% (n = 360,000);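 active = compounds causing at least 50% loss of cell viability in the single-dose screen, relative to plate controls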
FLuc inh counter – counter-screen for luciferase assay inhibitors: firefly luciferase inhibition; inhibition, % at 10 µM; actives 1.5% (n = 200,000); ATPLite firefly luciferase biochemical luminescence, 10 min; P08659;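 active = inhibition above about 50% when tested at 10 µM, limit read from the data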
PPC-1+TRAIL kill – kills PPC-1 cancer cells in the presence of TRAIL | PPC-1 cells + TRAIL, ATPLite viability luminescence | cell killing (% activity), % at 4 µM or 5 µM | actives 0.41% (n = 220,000);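 active = cell killing above 50% in the first pass at 4 µM, then a duplicate retest at 5 µM averaging 50% or more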
Wee1 degr inh – human Wee1 degradation inhibition, primary screen; P30291; HeLa Luc-Wee1K328M stability, luciferase luminescence; 100% = proteasome inhibitor MG132 effect; reporter increase, % at 5 µM; actives 1.2% (n = 220,000);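 active = activation above the mean of all tested compounds plus 3 SD, set per screening run, cut at about 8.8% in these data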;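 note: cells exposed to compound for 20 h before luminescence read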
Each line names hits and unclear results; the compound was inactive in the other large screens.

CCc1ccc(C(=O)CN2CCSC2=N)cc1	FLuc inh counter 63.2
Cc1ccc(NC(=O)N2CCN(C/C=C/c3ccccc3)CC2)cc1	none
CCSc1nc(N)nc2c1ncn2C1OC(CO)C(O)C1O (configuration not stated)	none (no result: FLuc act counter, PKD1 kinase inh, FLuc inh counter, PPC-1+TRAIL kill, Wee1 degr inh)
COc1cccc(C(=O)NC(c2ccccc2)C2CCCC2)c1 (configuration not stated)	none
CCCC1CC(c2csc(N)n2)CCO1 (configuration not stated)	none
COc1ccccc1N(C)S(=O)(=O)c1ccc(C(=O)NCC2CCCCC2)cc1	none (no result: FLuc act counter, PKD1 kinase inh, FLuc inh counter, PPC-1+TRAIL kill, Wee1 degr inh)
Cc1ccc(OC(=O)Nc2ccccc2)cc1	FLuc inh counter 51
COc1ccc(N=C2S/C(=C\c3ccc(Cl)c([N+](=O)[O-])c3)C(=O)N2CCN(C)C)cc1	C8 TRAIL sens 80 (no result: FLuc act counter, PKD1 kinase inh, FLuc inh counter, PPC-1+TRAIL kill, Wee1 degr inh)
Nc1c(C(=O)Nc2ccc(F)cc2)sc(=S)n1-c1ccccc1F	none
O=C(O)c1cc(-c2c[nH]c3ccccc23)nc2ccc3ccccc3c12	FLuc inh counter 80
COc1cccc(NC2=C(NCCO)C(=O)c3ccccc3C2=O)c1	none (no result: FLuc act counter, PKD1 kinase inh, FLuc inh counter, PPC-1+TRAIL kill, Wee1 degr inh)
Cc1ccc(NC(=O)CN2C(=O)NC(Cc3c[nH]c4ccccc34)C2=O)cc1 (configuration not stated)	none (no result: FLuc act counter, PKD1 kinase inh, FLuc inh counter, PPC-1+TRAIL kill, Wee1 degr inh)
O=C(C[C@H]1C[C@H](C(=O)N2CCCCC2)[C@@]2(CCc3ccccc3)c3[nH]c4cc(-c5ccco5)ccc4c3CCN2C1=O)NCCC1=CCCCC1	none (no result: FLuc act counter, PKD1 kinase inh, FLuc inh counter, PPC-1+TRAIL kill, Wee1 degr inh)
Cc1ccc(C(=O)Nc2ccc(N3CCCCC3)cc2)cc1	none (no result: FLuc act counter, PKD1 kinase inh, FLuc inh counter, PPC-1+TRAIL kill, Wee1 degr inh)
CCCNC(=O)c1noc2c1CCc1cc(OC)ccc1-2	FLuc inh counter 78, Wee1 degr inh 10
COc1ccc(-c2csc(Nc3ccc(C)cn3)n2)cc1	Wee1 degr inh 9.6
Fc1ccc(-c2csc(Nc3ccccn3)n2)c(F)c1	C8 TRAIL sens 57 (no result: FLuc act counter, PKD1 kinase inh, FLuc inh counter, PPC-1+TRAIL kill, Wee1 degr inh)
Cn1cccc1C(=O)OCc1csc(-c2ccccc2)n1	FLuc inh counter 61
COc1cc(CN2CCN(c3ccccc3F)CC2)c([N+](=O)[O-])cc1OC	none
O=C(Oc1c(CN2CCOCC2)cc(Cl)c2cccnc12)c1ccccc1F	C8 TRAIL sens 54.4
O=C(Nc1ccc(Cl)cc1)C1CCCN(C2=NS(=O)(=O)c3ccccc32)C1 (configuration not stated)	none (no result: FLuc act counter, PKD1 kinase inh, FLuc inh counter, PPC-1+TRAIL kill, Wee1 degr inh)
Cc1ccc2c(c1)N(S(=O)(=O)c1ccc(F)cc1)C(C(C)(C)C)CO2 (configuration not stated)	none
COc1ccc(-c2nc(NC(=O)C3=NN(c4cccc(C)c4)C(=O)CC3)sc2C)cc1	none
Cn1nnnc1SCC1=C(C(=O)O)N2C(=O)C(NC(=O)C3CC3c3ccccc3)C2SC1 (configuration not stated)	Wee1 degr inh 11
O=C(N/N=C/c1cccc(O)c1)c1ccc2c(c1)OCCO2	C8 TRAIL sens 88.9 (no result: FLuc act counter, PKD1 kinase inh, FLuc inh counter, PPC-1+TRAIL kill, Wee1 degr inh)
Cn1c(SCC(=O)Nc2nncs2)nnc1C1CC1	none (no result: FLuc act counter, PKD1 kinase inh, FLuc inh counter, PPC-1+TRAIL kill, Wee1 degr inh)
Cc1cc2c(cc1S(=O)(=O)N1CCN(c3cccc(C)c3C)CC1)OCC(=O)N2	none (no result: FLuc act counter, PKD1 kinase inh, FLuc inh counter, PPC-1+TRAIL kill, Wee1 degr inh)
O=C1/C(=C/c2cccs2)Cc2ccccc21	FLuc inh counter 58
O=C(NCCC1=CCCCC1)C1CC(=O)N(Cc2ccccc2)C1 (configuration not stated)	none (no result: FLuc act counter, PKD1 kinase inh, FLuc inh counter, PPC-1+TRAIL kill, Wee1 degr inh)
COc1cc(NCc2ccccc2)c2ncn(C(C)C)c2c1	none (no result: FLuc act counter, PKD1 kinase inh, FLuc inh counter, PPC-1+TRAIL kill, Wee1 degr inh)
CCOc1ccc(-n2nc(C(=O)N3CCN(CC)CC3)c3ccccc3c2=O)cc1	Wee1 degr inh 9.6
O=C(NC(=S)N1CCN(c2ccccc2)CC1)c1ccc(S(=O)(=O)N2CCOCC2)cc1	none (no result: FLuc act counter, PKD1 kinase inh, FLuc inh counter)
COc1ccc(NC(=O)c2cccc(OS(=O)(=O)N(C)C)c2)cc1	FLuc inh counter 54
COc1ccc(C(=O)Nc2cc(OC)nc(OC)n2)cc1	FLuc inh counter 76
O=C(CSc1ncnc2ccccc12)NCC(=O)c1ccccc1	Wee1 degr inh 10.3
Fc1ccc(/C=N/NC2=Nc3cccc4cccc2c34)cc1	FLuc inh counter 58
Cc1cccc(/C=N/NC(=O)Cc2ccc(Cl)cc2)c1O	none (no result: FLuc act counter, PKD1 kinase inh, FLuc inh counter, PPC-1+TRAIL kill, Wee1 degr inh)
COc1ccc(C(=O)Nc2ccc3ccccc3c2)cc1	C8 TRAIL sens 69 (no result: FLuc act counter, PKD1 kinase inh, FLuc inh counter, PPC-1+TRAIL kill, Wee1 degr inh)
CC(C)=NN/C(N)=N/C(=S)Nc1ccc(C)cc1	FLuc inh counter 54
